# Bioassay records: PubChem BioAssay, several laboratories
# CRFBP-R2 block = CRF-BP/CRF-R2 complex antagonism | 350,000 compounds, 0.59% hits | HEK293 CRF-R2/CRF-BP, CRF-induced calcium fluorescence | AID 588475 | inhibition, % at 11.8 µM;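 active means inhibition of the ligand-induced calcium signal above about 50% at the single tested concentration, limit read from the data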
# TPT1 inh = blocks Candida albicans tRNA 2'-phosphotransferase; AID 1962; 300,000 compounds, 0.81% hits; inhibition, % at 5 µM; recombinant caTPT1, FP RNA substrate dephosphorylation;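 active means inhibition above the mean of all tested compounds plus 3 SD, set per screening campaign, cut at about 24% in these data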
# Rpn11 inh = Rpn11 (human) deubiquitinase inhibition. O00487. 360,000 compounds, 0.59% hits. calls only at 20 µM. human 26S proteasome, Ub4-pepOG fluorescence polarization; 20S core pre-blocked with epoxomicin. AID 588493;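 active means inhibition at 20 µM, scaled to each plate's controls, above about 33%, limit read from the data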
# CRFBP-R2 agonist = CRF-BP/CRF-R2 complex agonism. HEK293 CRF-R2/CRF-BP, calcium dye fluorescence (FLIPR); percent of saturating CRF peptide response. activation, % at 13.2 µM. 350,000 compounds, 0.46% hits. AID 588473;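 active means activation of at least 50%, plus an integration ratio under a set limit after plate pattern correction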
# CSN deneddyl inh = blocks human CSN-mediated cullin deneddylation; Q92905; Purified CSN, SCF-Nedd8-OG deneddylation, fluorescence polarization; inhibition, % at 12.5 µM; 360,000 compounds, 0.38% hits; AID 651999;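 active means pattern-corrected inhibition above about 35%, with an unprinted fluorescence ratio check between 0.5 and 1.5, limit read from the data, passing the limit was not always enough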
#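 Material: purified human Csn5 enzyme expressed in HEK293T cells / Medium: Tris buffer pH 7.5, NaCl, DTT, Tween-20, trehalose, ovalbumin / Compound dosing: 12.5 µM single point / Schedule: 90 min incubation of compound, enzyme and substrate at room temperature / Signal: fluorescence polarization of the substrate / Control set: no-enzyme wells high, enzyme-with-substrate wells low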
# HNF4A DNA FP = change in binding of human HNF4 alpha to DNA; HNF4a-FITC DNA binding, fluorescence polarization, 1 h; P41235; 360,000 compounds, 0.3% hits; activity change, % at 10 µM; in the data active means activity change above about 30%, passing the limit was not always enough
# Target sequence (P41235 whole entry, looked up): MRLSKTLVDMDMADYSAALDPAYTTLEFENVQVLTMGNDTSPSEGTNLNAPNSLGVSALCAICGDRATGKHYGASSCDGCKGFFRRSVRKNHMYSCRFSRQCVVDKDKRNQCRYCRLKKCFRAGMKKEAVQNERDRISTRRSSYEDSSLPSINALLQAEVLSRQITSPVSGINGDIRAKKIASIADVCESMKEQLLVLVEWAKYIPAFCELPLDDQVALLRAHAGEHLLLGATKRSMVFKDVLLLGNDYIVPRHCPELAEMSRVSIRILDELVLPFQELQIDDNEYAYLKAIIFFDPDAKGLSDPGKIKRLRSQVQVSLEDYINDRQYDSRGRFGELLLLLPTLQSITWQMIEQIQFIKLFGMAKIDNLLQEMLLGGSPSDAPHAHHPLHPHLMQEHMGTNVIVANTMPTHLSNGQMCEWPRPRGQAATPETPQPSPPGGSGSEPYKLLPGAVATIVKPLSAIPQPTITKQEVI
# Rpn11 confirm = Rpn11 inhibition confirmation, single concentration; AID 602318; purified human 26S proteasome, Ub4-pepOG fluorescence polarization; proteasome pretreated with epoxomicin; 1,900 compounds, 29% hits; shares compounds with Rpn11 inh; inhibition, % at 20 µM
# MMP-2 inh = blocks human MMP-2, flagging nonselective RPN11 hits | shares compounds with Rpn11 inh | recombinant MMP-2, FRET peptide cleavage fluorescence | inhibition, % at 20 µM | 1,900 compounds, 4% hits;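 further: human MMP-2 activated beforehand with APMA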
# Thrombin FP = blocks bovine thrombin, flagging nonselective RPN11 hits. shares compounds with Rpn11 inh. bovine thrombin cleavage of Ub4-pepOG, fluorescence polarization. inhibition, % at 20 µM. 1,900 compounds, 13% hits;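 active means mean inhibition at least 40% at 20 µM, or signal 3 deviations below plate average, so some actives read negative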
# Hits are given with their value; 0 = inactive; - = no result shown; + = active, no number. Only some compounds are listed: those with a hit (about 2.3% of all), similar ones and a draw of the others. Unless noted, no stated cut-off is given here; in the data, active means inhibition above about 40%; inactive means the rest.
SMILES,CRFBP-R2 block,TPT1 inh,Rpn11 inh,CRFBP-R2 agonist,CSN deneddyl inh,HNF4A DNA FP,Rpn11 confirm,MMP-2 inh,Thrombin FP
CCOP(=O)(c1ccccc1)c1nc(-c2ccc(F)cc2)oc1N1CCCCC1 (stereo unspecified),0,0,+,0,0,0,0,0,0
C#CCOc1ccc(/C=C2\SC(=S)N(Cc3cccnc3)C2=O)cc1,0,0,0,0,0,0,-,-,-
Cc1cccc(N=Cc2cc3c(cc2[N+](=O)[O-])OCO3)c1,0,0,0,0,0,0,-,-,-
COc1c(C=O)cc2c3c1CCCN3CCC2,0,0,0,0,0,0,-,-,-
CCC(CC)C(=O)c1c[nH]c(C(=O)NCc2cccs2)c1,0,0,+,0,0,0,0,0,0
Cc1cc(/C=C2\Cc3ccccc3C2=O)c(C)n1-c1ccccc1,0,0,+,0,0,0,124,0,105
Cc1nn(-c2ccccc2)c(Cl)c1/C=C1\SC(=S)NC1=O,0,0,+,0,0,0,0,0,0
COc1ccc(F)c(CN2CCC(n3nccc3NC(=O)CCCc3ccccc3)CC2)c1,0,0,+,0,0,0,0,0,0
CC1(C)C2CCC(C2)C1(C)NC(=O)CNCC1CCCCC1 (stereo unspecified),0,0,0,0,0,0,-,-,-
C=CCSc1nc2c(c(=O)[nH]c(=O)n2C)n1C(C)C,0,0,0,0,0,0,-,-,-
COc1ccc(C#Cc2ccc3c(c2)O[C@@H](CN(C)C(=O)Nc2cccc(OC)c2)[C@H](C)CN([C@@H](C)CO)S3(=O)=O)cc1,0,-,+,0,0,0,41,0,0
Cc1cc(C)n(CC(=O)N/N=C/c2cc([N+](=O)[O-])ccc2O)n1,0,0,0,0,0,0,-,-,-
O=C(Cc1cccc(NC(=O)C2CCN(C(=O)C3CCC3)CC2)c1)Nc1cccc(C(=O)N2CCCC2)c1,0,-,0,0,0,0,-,-,-
O=c1oc(CCO)cc2ccccc12,0,-,0,0,0,0,-,-,-
Cc1ccc(-n2c(C)c(C)c3c(N)ncnc32)cc1,0,0,0,0,0,0,-,-,-
CC(C)(CNC(=O)c1ccc(NS(=O)(=O)c2ccc(F)cc2)cc1)N1CCOCC1,0,-,0,0,0,0,-,-,-
O=C(O)c1ccc(C=C(c2nc3ccccc3s2)c2nc3ccccc3s2)cc1,0,0,0,0,0,0,-,-,-
COc1ccc(C(=O)NCC(=O)N2CCN(C(=O)c3ccco3)CC2)cc1OC,0,-,0,0,0,0,-,-,-
COc1cc(C(=O)Nc2nnc(-c3sccc3C)s2)cc(OC)c1OC,0,0,+,0,58.9,0,0,0,64.0
Oc1c(CN2CCCCC2)cc(COCc2ccccc2)c2cccnc12,0,0,+,0,0,0,0,0,0
O=c1cc(-c2cccs2)oc2ccc(Cl)cc12,0,0,0,0,0,0,-,-,-
COc1cccc(-c2csc(N3CCN(C(=S)Nc4cccc(Cl)c4)CC3)n2)c1,0,0,+,0,0,0,0,0,0
Cc1ccc(-c2nc(NC(=O)CSc3nnc4scc(-c5ccccc5)n34)ns2)cc1,0,0,+,0,37.4,0,0,0,0
O=c1cc(CSc2nnnn2-c2ccccc2)nc2scc(-c3ccccc3)n12,0,0,0,0,0,0,-,-,-
O=C(Nc1nnc(Cc2c[nH]c3ccccc23)s1)c1ccc(Cl)cc1Cl,0,0,+,0,0,0,0,0,0
SMILES,CRFBP-R2 block,TPT1 inh,Rpn11 inh,CRFBP-R2 agonist,CSN deneddyl inh,HNF4A DNA FP,Rpn11 confirm,MMP-2 inh,Thrombin FP
CCOc1ccc2nc(N3C(=O)/C(=C/c4ccc(Cl)cc4)NC3=S)sc2c1,0,-,+,0,0,0,0,0,0
C=CCc1ccc(OCC(O)CN2CCN(c3ccccc3)CC2)c(OC)c1 (stereo unspecified),0,0,0,0,0,0,-,-,-
COc1ccc(/C=N/NC(=O)c2ccc(Br)cc2)cc1CN1CCOCC1,0,0,0,0,0,0,-,-,-
C/C(CC(=O)Nc1cc(C)cc(C)c1)=N\NC(=O)c1ccccn1,0,0,0,0,0,0,-,-,-
COc1ccc(/C=C(\C#N)C(=O)Nc2cccc3ncccc23)cc1OC,0,0,0,0,0,0,-,-,-
Cc1cc(NC(=O)CCC(=O)N(c2ccccc2)C(C(=O)NCC2CCCO2)c2cccnc2)no1 (stereo unspecified),0,0,+,0,0,0,0,0,0
Cc1cc(NC(=O)c2ccc3nc(C)sc3c2)no1,0,0,0,0,0,0,-,-,-
CCOC(=O)c1nc2cc3n(c(CC(C)C)c-2c1C)CC(C)=C3C,0,0,+,0,0,0,0,0,0
CC(C)(C)S(=O)N1Cc2cc(C(=O)N[C@@H]3CCN(Cc4ccccc4)C3)nc(-c3cccc(-c4cc5ccccc5o4)c3)c2[C@@H]1CCO (stereo partly specified),-,-,+,-,0,0,0,0,0
O=C(O)CCCCN1C(=O)/C(=C\c2ccc(OCc3ccccc3)c(OCc3ccccc3)c2)SC1=S,0,0,+,0,0,0,43.2,0,0
COc1ccccc1N1CCN(Cc2cc(Br)c(O)c3ncccc23)CC1,0,0,+,0,0,0,0,0,0
COc1ccccc1C(=O)OCc1cc(=O)n2ccsc2n1,0,-,0,0,0,0,-,-,-
Cc1ccc(S(=O)(=O)Nc2cc(Cl)c(O)c3ncccc23)cc1,0,0,+,0,0,0,76.2,51.8,0
Cc1cc(C)nc(NC(=O)Cc2cccs2)n1,0,0,0,0,0,0,-,-,-
CCCc1cc(=O)[nH]c(SCC(=O)N(C)Cc2ccccc2)n1,0,0,0,0,0,0,-,-,-
Cn1c(-c2c(N)n(CCCc3ccccc3)c3nc4ccccc4nc23)nc2ccccc21,0,-,+,0,0,0,0,0,0
COc1ccc2nc(N3C(=O)CNC3=S)sc2c1,0,0,0,0,0,0,-,-,-
CCCCCCCCCCCCCCC(O)C[N+](C)(CCO)CCO (stereo unspecified),0,-,+,0,0,0,42.3,0,0
CN(C)c1ccc(/C=N/NC(=O)c2ccc(NC(=O)c3ccccc3)cc2)cc1,0,0,0,0,0,0,-,-,-
CCc1ccc(/C=C2\SC(=S)N(CCC(=O)N3CCN(C)CC3)C2=O)cc1,0,0,+,0,0,0,70.0,0,54.1
